Experimental data taken from ChEMBL document CHEMBL1147575, “Novel inhibitors of fatty acid oxidation as potential metabolic modulators” (Bioorg Med Chem Lett, 2004).

Columns and labels:
Rattus norvegicus [1] = species: Rattus norvegicus; experiment: Inhibition of 1-14C]palmitoyl-CoA oxidation in rat heart mitochondria.; type: functional
Summary of the method: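 Rat heart mitochondria; substrate 1-14[C]-palmitoyl-CoA, oxidation measured. Tested at 6 concentrations; IC50 from non-linear regression curve fit, mean of n=3. Run only for compounds giving ≥50% inhibition at 100 µM.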

Rattus norvegicus [2] = species: Rattus norvegicus; experiment: Inhibition of 1-14C]palmitoyl-CoA oxidation in rat heart mitochondria at 100 uM concentration; type: functional
Summary of the method: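 Single-point screen at 100 µM: percent inhibition of 1-14[C]-palmitoyl-CoA oxidation in rat heart mitochondria. 95% confidence limits generally ±15% of the mean.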

Homo sapiens = species: Homo sapiens; experiment: Amount of parent compound remaining after incubation with human liver microsomes for 30 min.; type: functional
Summary of the method: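 Human liver microsome (liver S-9) incubation for 30 min; read-out is percent of parent drug remaining.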

[3] = AUC in rat after oral administration at 11.2 mg/kg dose; type: ADME, organism-based; design: dose 11.2 mg/kg, route oral; conditions: plasma
Summary of the method: (§1)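 Rats dosed orally, single dose per compound (9.7–13 mg/kg). Preliminary PK: oral bioavailability (%F), AUC (ng·hr/mL) and t1/2 (h) derived; values are average of n=3.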

[4] = Half life period in rat after oral administration at 11.2 mg/kg dose; type: ADME, organism-based; design: dose 11.2 mg/kg, route oral; conditions: in vivo; summary of the method: as §1
[5] = Oral bioavailability in rat after oral administration at 11.2 mg/kg dose; type: ADME, organism-based; conditions: in vivo; summary of the method: as §1
[6] = AUC in rat after oral administration at 10.5 mg/kg dose; type: ADME, organism-based; design: dose 10.5 mg/kg, route oral; conditions: plasma; summary of the method: as §1
[7] = Oral bioavailability in rat after oral administration at 10.5 mg/kg dose; type: ADME, organism-based; conditions: in vivo; summary of the method: as §1
[8] = Half life period in rat after oral administration at 10.5 mg/kg dose; type: ADME, organism-based; design: dose 10.5 mg/kg, route oral; conditions: in vivo; summary of the method: as §1
[9] = Oral bioavailability in rat after oral administration at 13 mg/kg dose; type: ADME, organism-based; conditions: in vivo; summary of the method: as §1
[10] = Area under curve in rat after oral administration at 13 mg/kg dose; type: ADME, organism-based; design: dose 13 mg/kg, route oral; conditions: in vivo; summary of the method: as §1
[11] = Half life period in rat after oral administration at 13 mg/kg dose; type: ADME, organism-based; design: dose 13 mg/kg, route oral; conditions: in vivo; summary of the method: as §1
[12] = AUC in rat after oral administration at 9.7 mg/kg dose; type: ADME, organism-based; design: dose 9.7 mg/kg, route oral; conditions: plasma; summary of the method: as §1
[13] = Oral bioavailability in rat after oral administration at 9.7 mg/kg dose; type: ADME, organism-based; conditions: in vivo; summary of the method: as §1
[14] = Half life period in rat after oral administration at 9.7 mg/kg dose; type: ADME, organism-based; design: dose 9.7 mg/kg, route oral; conditions: in vivo; summary of the method: as §1

Structure (SMILES) | IC50 (Rattus norvegicus [1]) | inhibition (Rattus norvegicus [2]) | Remaining (Homo sapiens) | other results
Cc1cccc(C)c1NC(=O)CN1CCN(CC(O)COc2ccc3oc(-c4ccc(C(F)(F)F)cc4)nc3c2)CC1 (centres undefined) | 8 µM | 89% | 40% | 
Cc1nc2cc(OC[C@H](O)CN3C(C)CN(CC(=O)Nc4c(C)cccc4C)CC3C)ccc2s1 (some centres undefined) | 0.07 µM |  | 21% | AUC [3]: 128 ng·h/mL; half-life [4]: 3.5 h; bioavailability [5]: 11%
Cc1nc2ccc(OCC(O)CN3CCN(CC(=O)Nc4c(C)cccc4C)CC3)cc2s1 (centres undefined) |  | 3% |  | 
Cc1nc2cc(OC[C@H](O)CN3C[C@@H]4C[C@H]3CN4CC(=O)Nc3c(C)cccc3C)ccc2s1 |  | 26% |  | 
Cc1nc2cc(OCC(O)CN3CCN(CC(=O)Nc4c(C)cccc4C)CC3)ccc2s1 (centres undefined) | 10 µM | 88% | 50% | bioavailability [9]: 45%; AUC [10]: 1260 ng·h/mL; half-life [11]: 3 h
Cc1nc2cc(OC[C@H](O)CN3CC4CC3CN4CC(=O)Nc3c(C)cccc3C)ccc2s1 (some centres undefined) |  | 40% |  | 
Cc1nc2cc(OC[C@@H](O)CN3CCN(CC(=O)Nc4c(C)cccc4C)CC3)ccc2s1 |  | 47% | 35% | 
Cc1nc2cc(OCC(O)CN3CCN(CC(=O)Nc4c(C)cccc4C)CC3(C)C)ccc2s1 (centres undefined) | 0.45 µM |  | < 10% | 
Cc1cccc(C)c1NC(=O)CN1CCN(CC(O)COc2ccc3ncsc3c2)CC1 (centres undefined) |  | 3% |  | 
Cc1nc2cc(OCCCN3CCN(CC(=O)Nc4c(C)cccc4C)CC3)ccc2s1 |  | 38% | < 30% | 
Cc1nc2cc(OC[C@H](O)CN3CCN(CC(=O)Nc4c(C)cccc4C)C[C@@H]3C)ccc2s1 | 0.2 µM |  | < 10% | AUC [12]: 278 ng·h/mL; bioavailability [13]: 5%; half-life [14]: 6.2 h
Cc1nc2cc(OCC(O)CN3CCN(CC(=O)Nc4c(C)cccc4C)CC3)ccc2o1 (centres undefined) |  | 34% |  | 

Now from value to compound, other results behind:

IC50 (Rattus norvegicus [1]) | Structure (SMILES) | inhibition (Rattus norvegicus [2]) | Remaining (Homo sapiens) | other results
20 µM | CCCc1nc2cc(OCC(O)CN3CCN(CC(=O)Nc4c(C)cccc4C)CC3)ccc2s1 (centres undefined) | 70% | 15% | 
13 µM | Cc1cccc(C)c1NC(=O)CN1CCN(CC(O)COc2ccc3oc(-c4cccc(C(F)(F)F)c4)nc3c2)CC1 (centres undefined) | 82% | 6% | 
0.11 µM | Cc1nc2cc(OC[C@H](O)CN3CCN(CC(=O)Nc4c(C)cccc4C)CC3(C)C)ccc2s1 |  | < 10% | AUC [6]: 265 ng·h/mL; bioavailability [7]: 13%; half-life [8]: 4.2 h
23 µM | Cc1cccc(C)c1NC(=O)CN1CCN(CC(O)COc2ccc3oc(-c4ccccc4)nc3c2)CC1 (centres undefined) | 70% | 15% | 
0.023 µM | Cc1nc2cc(OC[C@H](O)CN3CC(C)N(CC(=O)Nc4c(C)cccc4C)CC3C)ccc2s1 (some centres undefined) |  | < 10% | 
13 µM | CCc1nc2cc(OCC(O)CN3CCN(CC(=O)Nc4c(C)cccc4C)CC3)ccc2s1 (centres undefined) | 75% | 29% | 
4 µM | Cc1nc2cc(OC[C@H](O)CN3CCN(CC(=O)Nc4c(C)cccc4C)CC3)ccc2s1 |  | < 27% | 
2 µM | Cc1nc2cc(OC[C@H](O)CN3CCN(CC(=O)Nc4c(C)cccc4C)C[C@H]3C)ccc2s1 |  | < 10% | 
5 µM | Cc1nc2cc(OC[C@@H](O)CN3CCN(CC(=O)Nc4c(C)cccc4C)C[C@@H]3C)ccc2s1 |  | < 30% | 
10 µM | Cc1nc2cc(OC[C@@H](O)CN3CCN(CC(=O)Nc4c(C)cccc4C)C[C@H]3C)ccc2s1 |  | < 10% | 
2.5 µM | Cc1nc2cc(OC[C@@H](O)CN3C(C)CN(CC(=O)Nc4c(C)cccc4C)CC3C)ccc2s1 (some centres undefined) |  | < 30% | 
